Tests used:
[1] = Inhibition of EV71 protease 3C using NMA-IEALFQGPPK(DNP)FR as substrate preincubated for 30 mins followed by substrate addition measured after 2 hrs by FRET analysis; set-up: species or system Enterovirus A71
[2] = Cytotoxicity against human Rhabdomyosarcoma cells after 24 hrs by WST-1 cell proliferation assay; format: cell-based
Outline: (§1)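 EC50 (antiviral) or CC50 (cytotoxicity) values are averaged over three independent experiments, with error given as SEM (n=3).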

[3] = system: Enterovirus A71; assay: Antiviral activity against EV71 pseudotype virus infected in human Rhabdomyosarcoma cells assessed as reduction in viral replication after 24 hrs by Bright-Glo Luciferase Assay; format: functional, organism-based; settings: Enterovirus A; outline: as §1
[4] = Inhibition of EV71 protease 3C using Dabcyl-KTSAVLQSGFRKME-Edans as substrate by fluorescence analysis; set-up: species or system Enterovirus A71
[5] = Toxicity in iv dosed mouse measured for 24 hrs; format: organism-based; settings: in vivo
Outline: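 Acute toxicity study in mice dosed by intravenous injection; the read-out is LD50 in mg/kg.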

Compound	IC50 [1] [µM]	CC50 at 24 h [2] [µM]	EC50 [3] [µM]	IC50 [4] [µM]	LD50 at 24 h [5] [mg/kg]
N#CC(O)[C@H](C[C@@H]1CCCNC1=O)NC(=O)[C@H](Cc1ccccc1)NC(=O)/C=C/c1ccccc1 (some centres undefined)	1.13	> 100	0.12		
O=C(/C=C/c1ccccc1)N[C@@H](Cc1ccccc1)C(=O)N[C@H](CO)C[C@@H]1CCCNC1=O	> 10	> 100	> 100		
Cc1cc(C(=O)N[C@@H](Cc2ccc(F)cc2)C(=O)N[C@H](C=O)C[C@@H]2CCCNC2=O)no1	0.1	> 100	0.11		
CCCNC(=O)C(=O)[C@H](C[C@@H]1CCCNC1=O)NC(=O)[C@H](Cc1ccccc1)NC(=O)/C=C/c1ccccc1	9.49	> 100	4.59		
CCOC(=O)/C=C/[C@H](C[C@@H]1CCNC1=O)NC(=O)[C@@H](CC(=O)[C@@H](NC(=O)c1cc(C)on1)C(C)C)Cc1ccc(F)cc1 [RUPINTRIVIR]				2.3	
CC(=O)OC(C#N)[C@H](C[C@@H]1CCCNC1=O)NC(=O)[C@H](Cc1ccccc1)NC(=O)/C=C/c1ccccc1 (some centres undefined)	1.62	> 100	0.1		
Cc1cc(C(=O)N[C@@H](Cc2ccc(F)cc2)C(=O)N[C@@H](C[C@@H]2CCCNC2=O)C(O)C#N)no1 (some centres undefined)	0.28	> 100	0.056		
N#CC(OC(=S)Oc1ccccc1)[C@H](C[C@@H]1CCCNC1=O)NC(=O)[C@H](Cc1ccccc1)NC(=O)/C=C/c1ccccc1 (some centres undefined)	1.05	> 100	0.15		
N#C[C@H](C[C@@H]1CCCNC1=O)NC(=O)[C@H](Cc1ccccc1)NC(=O)/C=C/c1ccccc1	> 10	> 100	> 100		
CCCNC(=O)C(O)[C@H](C[C@@H]1CCCNC1=O)NC(=O)[C@H](Cc1ccccc1)NC(=O)/C=C/c1ccccc1 (some centres undefined)	> 10	> 100	> 100		
Cc1cc(C(=O)N[C@@H](Cc2ccc(F)cc2)C(=O)N[C@@H](C[C@@H]2CCCNC2=O)[C@H](O)C#N)no1	0.31	> 100	0.045		
Cc1cc(C(=O)N[C@@H](Cc2ccc(F)cc2)C(=O)N[C@@H](C[C@@H]2CCCNC2=O)[C@@H](O)C#N)no1	0.27	> 100	0.048		96.5
N#CC[C@H](C[C@@H]1CCCNC1=O)NC(=O)[C@H](Cc1ccccc1)NC(=O)/C=C/c1ccccc1	> 10	> 100	28.4		
O=C[C@H](C[C@@H]1CCCNC1=O)NC(=O)[C@H](Cc1ccccc1)NC(=O)/C=C/c1ccccc1	0.54	> 100	0.26		
O=C[C@H](C[C@@H]1CCNC1=O)NC(=O)[C@H](Cc1ccccc1)NC(=O)/C=C/c1ccccc1	3.81	> 100	3.07		

From ChEMBL document CHEMBL3739383, “Cyanohydrin as an Anchoring Group for Potent and Selective Inhibitors of Enterovirus 71 3C Protease” (J Med Chem, 2015)
